Results published in article PMC3839535 (Nature chemical biology, 2013).
“Also recorded” adds a separate entry of the source.

How the values were obtained:
[1] = molecular target: T1, human melanopsin (Homo sapiens, UniProt Q9UHM6); experiment: Radioligand binding with [^3H]2-AA41612 to CHO^Opn4 cell membranes; details: competition binding
T1 sequence (Q9UHM6 1-478): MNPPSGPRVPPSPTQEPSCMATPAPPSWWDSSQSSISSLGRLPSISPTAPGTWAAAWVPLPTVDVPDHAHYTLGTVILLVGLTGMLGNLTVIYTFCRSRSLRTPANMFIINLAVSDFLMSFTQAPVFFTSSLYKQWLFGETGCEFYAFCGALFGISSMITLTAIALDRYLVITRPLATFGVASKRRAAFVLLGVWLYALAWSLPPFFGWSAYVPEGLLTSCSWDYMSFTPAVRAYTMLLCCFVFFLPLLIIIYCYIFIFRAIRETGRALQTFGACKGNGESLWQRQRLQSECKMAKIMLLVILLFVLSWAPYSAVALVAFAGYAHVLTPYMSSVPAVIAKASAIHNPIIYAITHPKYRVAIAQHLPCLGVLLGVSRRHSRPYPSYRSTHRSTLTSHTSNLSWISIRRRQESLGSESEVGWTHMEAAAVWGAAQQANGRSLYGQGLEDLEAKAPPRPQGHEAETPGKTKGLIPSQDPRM
In short: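 Membranes came from light-exposed CHO cells stably expressing human melanopsin. Cells were sonicated in ice-cold 20 mM Tris-HCl, 10 mM EDTA, pH 7.4, then spun at 200g for 5 min and 40,000g for 20 min at 4 °C, and washed. Assay buffer was 50 mM Tris-HCl, 1 mM EDTA, 5 mM MgSO4, pH 7.4. Saturation binding used increasing concentrations of [3H] radioligand. Competition binding used 300 pM radioligand against increasing competitor for 2 h in the dark at 25 °C. Reactions were filtered through PEI-treated glass fibre filters and counted by scintillation. Nonspecific binding was defined with 10 µM 9-cis retinal, and specific binding was taken as total minus nonspecific.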

[2] = molecular target: T2, mouse melanopsin (Mus musculus, UniProt Q9QXZ9); experiment: Melanopsin photocurrent in Xenopus oocytes; format: cell-based
T2 sequence (Q9QXZ9 1-521): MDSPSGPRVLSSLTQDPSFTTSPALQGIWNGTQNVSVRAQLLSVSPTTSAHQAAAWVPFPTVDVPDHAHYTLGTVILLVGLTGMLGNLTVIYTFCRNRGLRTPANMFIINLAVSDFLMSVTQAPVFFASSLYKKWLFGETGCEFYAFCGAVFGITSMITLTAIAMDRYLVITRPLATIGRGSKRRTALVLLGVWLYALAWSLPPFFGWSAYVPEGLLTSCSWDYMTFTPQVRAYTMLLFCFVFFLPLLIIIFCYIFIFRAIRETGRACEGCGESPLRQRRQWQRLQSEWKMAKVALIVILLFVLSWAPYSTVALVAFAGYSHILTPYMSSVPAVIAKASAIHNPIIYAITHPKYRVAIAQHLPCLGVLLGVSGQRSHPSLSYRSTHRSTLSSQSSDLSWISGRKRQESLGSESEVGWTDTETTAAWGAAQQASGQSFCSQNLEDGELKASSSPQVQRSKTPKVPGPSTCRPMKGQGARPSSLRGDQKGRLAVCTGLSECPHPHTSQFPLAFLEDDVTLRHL
In short: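 Stage IV Xenopus oocytes injected with in vitro transcribed, polyadenylated mRNAs for mouse melanopsin, TrpC3, Gαq and Arrb1. Test compound was perfused for 3 min at increasing concentrations before 50 µM 11-cis retinal was added. Melanopsin photocurrent was recorded intracellularly in response to 60 s white light, averaged over n = 5 oocytes.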

[3] = molecular target: T1, human melanopsin; experiment: Ca^2+ release assay in CHO^Opn4 cells; format: cell-based
[4] = Pharmacokinetics: retina and brain levels after IP dosing; format: in vivo; details: mice, 30 mg kg^−1 IP, within 2 h
In short: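 Mice were dosed at 30 mg kg−1 IP, and retina and brain were sampled at several times afterwards. Frozen brains were homogenised in four volumes of 50% water/30% 2-propanol/20% DMSO and spiked with internal standard. Samples were centrifuged and the supernatant analysed by LC/MS/MS. Quantitation used a standard curve (0–5,000 ng/ml) prepared in homogenate.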

[5] = test system: rod/cone photoreceptors; experiment: Electroretinogram; format: in vivo; details: WT C57BL/6J and Opn4^−/− mice, 30 mg kg^-1, recorded within 30 min of administration, versus vehicle
[6] = test system: neonatal mice; experiment: Negative phototaxis assay; format: in vivo; details: WT neonatal pups (P7-P9), 30 mg kg^−1 sub-cutaneous, 480 nm light
In short: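 WT and Opn4−/− pups aged P7–P9 were tested once daily. Pups were dark-adapted for 1 h, then given vehicle or compound at 30 mg kg−1 s.c. Each pup wore a head reflective sticker and sat in a transparent tube for 10 min. After 5 min of darkness, the head end was lit with 480 nm light at 9.5 × 10^15 ph/cm2/s. IR video covered 2 min before and 5 min after light onset. Head distance was scored in 1 s bins, and mean activity was compared before and after light. Pups without any bin above 1.3 mm/bin before light were excluded.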

[7] = test system: 74 biological targets including GPCRs and ion channels; experiment: Radioligand binding panel of 74 biological targets; details: 10 µM
[8] = test system: mice; experiment: Pupillary light reflex; format: in vivo; details: 10^13 ph.cm^−2.s^−1
In short: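 rd, WT and Opn4−/− mice carried an acrylic headpost and had at least 1 wk of recovery. Dark-adapted mice received vehicle or compound at 30 mg kg−1 IP 20 min before the first light, plus tropicamide in the left eye. The right eye was filmed under IR at 30 Hz. Each 5 min sequence was 1 min dark, 1 min 480 nm light (1 × 10^13 or 1 × 10^10 ph.cm−2.s−1), then 3 min dark. Sequences were repeated 19, 29 and 39 min post-injection. Pupil diameter was normalised to the mean of the first 20 s of darkness; n = 6–7.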

SMILES | Hill slope, displacement of [^3H]2-AA41612 [1] | IC50 [2] [nM] | IC50 [3] [nM] | fraction cleared from the retina [4] [%] | slope of Schild regression (dose ratio) plot ([3]; versus 9-cis retinal, light-exposed CHO^Opn4 cells) | effect on rod and rod/cone electroretinogram [5] | effect on light aversion (negative phototaxis) behavior [6] | inhibition of radioligand binding to a panel of 74 biological targets [7] | effect on PLR under high light intensity ([8]; Wild type (WT) mice) | attenuation of pupil constriction in response to light ([8]; adult rd mice, 30 mg kg^−1 i.p. 20 min prior)
CC1=C(/C=C/C(C)=C\C=C\C(C)=C\C=O)C(C)(C)CCC1 [9-cis retinal, reference compound] | ~1.0 | – | – | – | – | – | – | – | – | –
COc1cc(Cl)c(S(=O)(=O)N2CCCCC2)cc1Cl [AA41612, 1-(2,5-Dichloro-4-methoxy-benzenesulfonyl)-piperidine] | ~1.0 | 20 | 15.8 ± 1.8 | – | – | – | – | – | – | –
COc1ccc(S(=O)(=O)N2CCCCC2)cc1C [AA92593, 1-((4-methoxy-3-methylphenyl)sulfonyl)piperidine] | ~1.0 | 190 | – | > 95 | 0.9 | no noticeable inhibition of rod/cone photoreceptors | significantly reduced; also recorded: remarkably reduced light aversion behavior | failed to inhibit radioligand binding | attenuated PLR | ~ 50%
